Assay results taken from ChEMBL document CHEMBL3352109, “Synthesis and antifungal activity of substituted salicylaldehyde hydrazones, hydrazides and sulfohydrazides” (Bioorg Med Chem, 2014).
In brackets after ≈: the same amount, converted by molar mass. Activity calls are given as the source filed them. The rule behind the calls is not given here.

Key:
Candida albicans [1] = experiment: Antifungal activity against Candida albicans ATCC 10231 at 125 ug/ml by NCCLS method; type: functional, organism-based
Nakaseomyces glabratus [2] = experiment: Antifungal activity against Candida glabrata ATCC 48435 at 125 ug/ml by NCCLS method; type: functional, organism-based
HepG2 = experiment: Cytotoxicity against human HepG2 cells assessed as reduction in cell viability at 100 times MIC80 after 24 hrs by CellTiter 96 non-radioactive cell proliferation assay; type: cell-based; conditions: hepg2, 24 h
Method in brief: (§1)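 Cells exposed for 24 h at 37 °C, 5% CO2, to compound diluted in medium at the antifungal MIC and at 5, 10 and 100× MIC. Tetrazolium dye added for 1–4 h, then stop solution for 1 h at room temperature. Formazan read at 570 nm. Viability is the drug-well/no-drug (1% DMSO) control absorbance ratio, with control set to 100%. 0.1% saponin served as the death control. Triplicates, mean ± SD.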

Vero [3] = experiment: Cytotoxicity against african green monkey Vero cells assessed as reduction in cell viability at 100 times MIC80 after 24 hrs by CellTiter 96 non-radioactive cell proliferation assay; type: cell-based; conditions: chlorocebus sabaeus; method in brief: as §1
Nakaseomyces glabratus [4] = experiment: Antifungal activity against Candida glabrata ATCC 48435 by NCCLS method; type: functional
Method in brief: (§2)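 Broth dilution per NCCLS yeast reference method, in HEPES-buffered RPMI with 1% DMSO. MIC80 is the lowest concentration giving more than 80% growth inhibition versus positive (no-drug) controls. Read by visual scoring, not absorbance. Highest level tested 125 µg/mL.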

Candida albicans [5] = experiment: Antifungal activity against Candida albicans ATCC 10231 by NCCLS method; type: functional; method in brief: as §2
[6] = system: Vero (Chlorocebus sabaeus); experiment: Cytotoxicity against African green monkey Vero cells assessed as reduction in cell viability at MIC80 after 24 hrs by CellTiter 96 non-radioactive cell proliferation assay
Vero [7] = experiment: Cytotoxicity against african green monkey Vero cells assessed as reduction in cell viability at MIC80 after 24 hrs by CellTiter 96 non-radioactive cell proliferation assay relative to control; type: cell-based; conditions: chlorocebus sabaeus; method in brief: as §1

Compound | Activity (Candida albicans [1]) | Activity (Nakaseomyces glabratus [2]) | further results
COc1ccc(O)c(/C=N/NS(=O)(=O)c2ccc([N+](=O)[O-])cc2)c1 | inactive | inactive | –
O=S(=O)(N/N=C/c1cc(Br)ccc1O)c1ccc(Br)cc1 | inactive | inactive | –
Cc1ccc(S(=O)(=O)N/N=C/c2cc(C)ccc2O)cc1 | inactive | inactive | –
Cc1ccc(S(=O)(=O)N/N=C/c2cc(Br)ccc2O)cc1 | inactive | inactive | –
COc1ccc(S(=O)(=O)N/N=C/c2cc(Cl)ccc2O)cc1 | inactive | inactive | –
O=C(N/N=C/c1ccccc1O)c1ccc([N+](=O)[O-])cc1 | – | – | Activity (HepG2): Non-toxic; Activity (Vero [3]): Non-toxic; MIC80 (Nakaseomyces glabratus [4]): 0.5 µg/mL (≈ 1.75 µM); MIC80 (Candida albicans [5]): 0.5 µg/mL (≈ 1.75 µM)
O=[N+]([O-])c1ccc(S(=O)(=O)N/N=C/c2cc(Br)ccc2O)cc1 | inactive | inactive | –
Cc1ccc(S(=O)(=O)N/N=C/c2cc(Cl)ccc2O)cc1 | inactive | inactive | –
Cc1ccc(O)c(/C=N/NS(=O)(=O)c2ccccc2)c1 | inactive | inactive | –
O=[N+]([O-])c1ccc(O)c(/C=N/NS(=O)(=O)c2ccccc2)c1 | inactive | inactive | –
O=S(=O)(N/N=C/c1ccccc1O)c1ccc2ccccc2c1 | inactive | inactive | –
O=S(=O)(N/N=C/c1cc(Cl)ccc1O)c1ccccc1 | inactive | inactive | –
O=C(N/N=C/c1cc(Cl)ccc1O)c1ccccc1 | – | – | Activity (HepG2): Non-toxic; Activity (Vero [3]): Non-toxic; MIC80 (Nakaseomyces glabratus [4]): 0.5 µg/mL (≈ 1.82 µM); MIC80 (Candida albicans [5]): 0.5 µg/mL (≈ 1.82 µM)
COc1ccc(O)c(/C=N/NS(=O)(=O)c2ccc(Br)cc2)c1 | inactive | inactive | –
O=S(=O)(N/N=C/c1cc(Cl)ccc1O)c1ccc(Br)cc1 | inactive | inactive | –
Cc1ccc(S(=O)(=O)N/N=C/c2cc([N+](=O)[O-])ccc2O)cc1 | inactive | inactive | –
COc1ccc(O)c(/C=N/NS(=O)(=O)c2ccc(C)cc2)c1 | inactive | inactive | –
O=S(=O)(N/N=C/c1ccccc1O)c1ccccc1 | inactive | inactive | MIC80 (Nakaseomyces glabratus [4]): 125 µg/mL (≈ 452 µM)
Cc1ccc(O)c(/C=N/NC(=O)c2ccccc2)c1 | – | – | Activity [6]: 20%; MIC80 (Nakaseomyces glabratus [4]): 1 µg/mL (≈ 3.93 µM); MIC80 (Candida albicans [5]): 1 µg/mL (≈ 3.93 µM); Activity (Vero [7]): 20%
Cc1ccc(S(=O)(=O)N/N=C/c2ccccc2O)cc1 | inactive | inactive | MIC80 (Nakaseomyces glabratus [4]): inactive
O=[N+]([O-])c1cc(/C=N/Nc2ccccc2)c(O)c([N+](=O)[O-])c1 | – | – | Activity (HepG2): Non-toxic; Activity (Vero [3]): Non-toxic; MIC80 (Nakaseomyces glabratus [4]): 4 µg/mL (≈ 13.2 µM); MIC80 (Candida albicans [5]): 2 µg/mL (≈ 6.62 µM)

Compound | Activity (Candida albicans [1]) | Activity (Nakaseomyces glabratus [2]) | further results
O=[N+]([O-])c1ccc(S(=O)(=O)N/N=C/c2ccccc2O)cc1 | inactive | inactive | –
O=[N+]([O-])c1ccc(S(=O)(=O)N/N=C/c2cc([N+](=O)[O-])ccc2O)cc1 | inactive | inactive | –
O=[N+]([O-])c1ccc(S(=O)(=O)N/N=C/c2cc(Cl)ccc2O)cc1 | inactive | inactive | –
COc1ccc(S(=O)(=O)N/N=C/c2ccccc2O)cc1 | inactive | inactive | –
O=S(=O)(N/N=C/c1cc(Br)ccc1O)c1ccc2ccccc2c1 | inactive | inactive | –
Cc1ccc(O)c(/C=N/NS(=O)(=O)c2ccc3ccccc3c2)c1 | inactive | inactive | –
Cc1ccc(O)c(/C=N/NS(=O)(=O)c2ccc([N+](=O)[O-])cc2)c1 | inactive | inactive | –
COc1ccc(O)c(/C=N/NS(=O)(=O)c2ccccc2)c1 | inactive | inactive | –
O=S(=O)(N/N=C/c1cc(Br)ccc1O)c1ccccc1 | inactive | inactive | –
O=S(=O)(N/N=C/c1ccccc1O)c1ccc(Br)cc1 | inactive | inactive | –
COc1ccc(S(=O)(=O)N/N=C/c2cc(C)ccc2O)cc1 | inactive | inactive | –
N/N=C/c1ccccc1O | – | – | Activity (HepG2): Non-toxic; Activity (Vero [3]): Non-toxic; MIC80 (Nakaseomyces glabratus [4]): 4 µg/mL (≈ 29.4 µM); MIC80 (Candida albicans [5]): 16 µg/mL (≈ 118 µM)
Cc1ccc(O)c(/C=N/NS(=O)(=O)c2ccc(Br)cc2)c1 | inactive | inactive | –
O=S(=O)(N/N=C/c1cc(Cl)ccc1O)c1ccc2ccccc2c1 | inactive | inactive | –
COc1ccc(S(=O)(=O)N/N=C/c2cc([N+](=O)[O-])ccc2O)cc1 | inactive | inactive | –
O=[N+]([O-])c1ccc(O)c(/C=N/NS(=O)(=O)c2ccc3ccccc3c2)c1 | inactive | inactive | –
Cc1ccc(O)c(/C=N/NC(=O)c2ccc([N+](=O)[O-])cc2)c1 | – | – | Activity [6]: 20%; MIC80 (Nakaseomyces glabratus [4]): 0.125 µg/mL (≈ 0.418 µM); MIC80 (Candida albicans [5]): 0.5 µg/mL (≈ 1.67 µM); Activity (Vero [7]): 20%
COc1ccc(O)c(/C=N/NS(=O)(=O)c2ccc3ccccc3c2)c1 | inactive | inactive | –
O=[N+]([O-])c1ccc(O)c(/C=N/NS(=O)(=O)c2ccc(Br)cc2)c1 | inactive | inactive | –
COc1ccc(S(=O)(=O)N/N=C/c2cc(Br)ccc2O)cc1 | inactive | inactive | –
